ChEMBL document CHEMBL2177013, “Synthesis and biological evaluation of tylophorine-derived dibenzoquinolines as orally active agents: exploration of the role of tylophorine e ring on biological activity” (J Med Chem, 2012)
The source made the active and inactive calls. The rule behind the calls is not given here.

Key:
[1] = Growth inhibition of human HONE1 cells; format: functional
Procedure, shortened: (§1)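 Cells seeded per well: NUGC-3 4500, HONE-1 6000, MCF-7 6500, NCI-H460 2500, HepG2 10000, A549 5000; A549 grown in RPMI 1640 with 2 g/L NaHCO₃, 2 mM L-glutamine and 10% FBS. GI₅₀ = concentration giving 50% growth inhibition, mean of at least three experiments each in duplicate. Paclitaxel served as positive control.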

[2] = system: Transmissible gastroenteritis virus; assay: Antiviral activity against Transmissible gastroenteritis virus infected in ST cells pre-treated 2 hrs before virus infection measured 6 hrs post virus infection by immunofluorescent assay; format: functional, organism-based; conditions: Alphacoronavirus 1, ST
Procedure, shortened: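 ST cells, with or without 2 h compound pretreatment (10 concentrations), infected with TGEV at MOI 10. Immunofluorescence with anti-spike and anti-nucleocapsid antibodies at 6 hpi. EC50 from dose–response curves, mean of at least three experiments, each in duplicate.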

NCI-H460 [3] = assay: Growth inhibition of human NCI-H460 cells; format: functional; procedure, shortened: as §1
HepG2 = assay: Growth inhibition of human HepG2 cells; format: functional; procedure, shortened: as §1
A549 [4] = assay: Growth inhibition of human A549 cells; format: functional; procedure, shortened: as §1
MCF7 [5] = assay: Growth inhibition of human MCF7 cells; format: functional; procedure, shortened: as §1
NUGC-3 = assay: Growth inhibition of human NUGC3 cells; format: functional; procedure, shortened: as §1
NCI-H460 [6] = assay: Induction of c-Jun protein accumulation in human NCI-H460 cells incubated for 24 hrs by Western blotting; format: functional, cell-based
NCI-H460 [7] = assay: Down regulation of cyclin A2 expression in human NCI-H460 cells incubated for 24 hrs by Western blotting; format: functional, cell-based
[8] = Cytotoxicity against mouse RAW264.7 cells; format: cell-based
Procedure, shortened: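 RAW264.7 cells stimulated with LPS/IFNγ and compound-treated in parallel with the NO assay; CC50 taken as concentration giving 50% inhibition of cell growth. Mean of at least three experiments, each in duplicate.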

A549 [9] = assay: Induction of c-Jun protein accumulation in human A549 cells incubated for 24 hrs by Western blotting; format: functional, cell-based
[10] = system: Transmissible gastroenteritis virus; assay: Antiviral activity against Transmissible gastroenteritis virus infected in ST cells assessed as reduction in N-protein expression pre-treated before virus infection measured 16 hrs post virus infection by Western blotting; format: functional, organism-based
Procedure, shortened: (§2)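 ST cells pretreated with compound, then infected with TGEV. Western blot for nucleocapsid (N) protein, caspase 3 (cleavage of procaspase 3) and GAPDH at 16 hpi. Representative of at least three independent experiments.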

MCF7 [11] = assay: Induction of c-Jun protein accumulation in human MCF7 cells incubated for 24 hrs by Western blotting; format: functional, cell-based
A549 [12] = assay: Down regulation of cyclin A2 expression in human A549 cells incubated for 24 hrs by Western blotting; format: functional, cell-based
RAW264.7 [13] = assay: Antiinflammatory activity in mouse RAW264.7 cells assessed as inhibition of LPS-induced nitric oxide production incubated for 18 hrs by nitrate/nitrite assay; format: functional, cell-based; conditions: RAW264.7, 18 h
Procedure, shortened: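 RAW264.7 seeded 65000 cells/well, cultured 24 h, then medium replaced with complete medium containing IFNγ (20 ng/mL)/LPS (5 μg/mL) plus compound at various concentrations for 18 h; nitric oxide measured by Nitrate/Nitrite kit. EC50 as mean of at least three experiments, each in duplicate.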

RAW264.7 [14] = assay: Reduction in LPS/INFgamma-induced COX2 protein expression in mouse RAW264.7 cells incubated for 20 hrs by Western blotting; format: functional, cell-based
Procedure, shortened: (§3)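 LPS/IFNγ-stimulated RAW264.7 cells treated with compound for 20 h. iNOS, COX-2 and GAPDH detected by Western blot; representative of at least three independent experiments.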

MCF7 [15] = assay: Down regulation of cyclin A2 expression in human MCF7 cells incubated for 24 hrs by Western blotting; format: functional, cell-based
[16] = system: Transmissible gastroenteritis virus; assay: Antiviral activity against Transmissible gastroenteritis virus infected in ST cells assessed as reduction in caspase-3 activation pre-treated before virus infection measured 16 hrs post virus infection by Western blotting; format: functional, organism-based; procedure, shortened: as §2
RAW264.7 [17] = assay: Reduction in LPS/INFgamma-induced iNOS protein expression in mouse RAW264.7 cells incubated for 20 hrs by Western blotting; format: functional, cell-based; procedure, shortened: as §3

| Structure (SMILES) | GI50 [1] | EC50 [2] | GI50 (NCI-H460 [3]) | GI50 (HepG2) | GI50 (A549 [4]) | GI50 (MCF7 [5]) | GI50 (NUGC-3) | Activity (NCI-H460 [6]) | Activity (NCI-H460 [7]) | CC50 [8] | Activity (A549 [9]) | Activity [10] | Activity (MCF7 [11]) | Activity (A549 [12]) | EC50 (RAW264.7 [13]) | Activity (RAW264.7 [14]) | Activity (MCF7 [15]) | Activity [16] | Activity (RAW264.7 [17]) |
| --- | --- | --- | --- | --- | --- | --- | --- | --- | --- | --- | --- | --- | --- | --- | --- | --- | --- | --- | --- |
| CCCN1Cc2c(c3cc(OC)c(OC)c(OC)c3c3cc(OC)c(OC)cc23)C(O)C1 (stereo unspecified) | 0.82 µM | 0.66 µM | 0.59 µM | 0.83 µM | 0.82 µM | 0.59 µM | 0.49 µM | – | – | – | – | – | – | – | – | – | – | – | – |
| CCCN1CCc2c(c3cc(OC)ccc3c3cc(OC)c(OC)cc23)C1 | 5.56 µM | 8.91 µM | 3.82 µM | 4.48 µM | 4.64 µM | 3.75 µM | 4.63 µM | – | – | – | – | – | – | – | – | – | – | – | – |
| CCCN1CCc2c(c3cc(OC)c(OC)cc3c3cc(OC)ccc23)C1 | 0.77 µM | 0.68 µM | 0.26 µM | 0.48 µM | 0.47 µM | 0.42 µM | 0.43 µM | – | – | – | – | – | – | – | – | – | – | – | – |
| CCCN1CCc2c(c3ccc(OC)cc3c3cc(OC)c(OC)cc23)C1 | 3.31 µM | 8.68 µM | 2.4 µM | 3.17 µM | 2.95 µM | 2.83 µM | 2.94 µM | – | – | – | – | – | – | – | – | – | – | – | – |
| COc1cc2c3c(c4cc(OC)c(OC)cc4c2cc1OC)CN(CCCNC(=O)OC(C)(C)C)CC3 | 4.52 µM | 1.03 µM | 2.89 µM | 4.15 µM | 3.55 µM | 3.35 µM | 3.4 µM | – | – | – | – | – | – | – | – | – | – | – | – |
| CCCCN1Cc2c(c3ccc(OC)cc3c3cc(OC)c(OC)cc23)C(O)C1 (stereo unspecified) | 3 µM | 2.92 µM | 1.48 µM | 1.85 µM | 1.32 µM | 2.33 µM | 1.86 µM | – | – | – | – | – | – | – | – | – | – | – | – |
| COc1cc2c3c(c4cc(OC)c(OC)c(OC)c4c2cc1OC)CCN(C(C)C)C3 | 1.12 µM | 0.78 µM | 0.57 µM | 1.61 µM | 0.76 µM | 0.72 µM | 0.64 µM | – | – | – | – | – | – | – | – | – | – | – | – |
| CCN1Cc2c(c3cc(OC)c(OC)cc3c3cc(OC)c(OC)cc23)C(O)C1 (stereo unspecified) | 0.44 µM | 0.34 µM | 0.17 µM | 0.36 µM | 0.19 µM | 0.16 µM | 0.15 µM | Active | Active | > 2 µM | Active | Active | Active | Active | 0.38 µM | Active | Active | Active | Active |
| CCCN1Cc2c(c3cc(OC)c(OC)cc3c3cc(OC)c(OC)cc23)C(O)C1 (stereo unspecified) | 1.74 µM | 0.67 µM | 1.08 µM | 1.68 µM | 1.19 µM | 1.02 µM | 0.73 µM | – | – | > 4 µM | – | – | – | – | 2.2 µM | – | – | – | – |
| COc1cc2c3c(c4cc(OC)c(OC)cc4c2cc1OC)CN(C(C)C)CC3 | 0.94 µM | 0.6 µM | 0.29 µM | 0.67 µM | 0.38 µM | 0.34 µM | 0.32 µM | Active | Active | > 4 µM | Active | Active | Active | Active | 0.86 µM | Active | Active | Active | Active |
| COc1cc2c3c(c4cc(OC)c(OC)cc4c2cc1OC)C(O)CN(C(C)C)C3 (stereo unspecified) | 1.71 µM | 2.74 µM | 1.07 µM | 1.86 µM | 1.23 µM | 1.21 µM | 0.87 µM | – | – | > 4 µM | – | – | – | – | 2.05 µM | – | – | – | – |
| CCCN1CCc2c(c3cc(OC)ccc3c3c(OC)c(OC)ccc23)C1 | 4.75 µM | 2.63 µM | 3.76 µM | 6.29 µM | 3.67 µM | 4.11 µM | 3.72 µM | – | – | – | – | – | – | – | – | – | – | – | – |
| CCCN1CCc2c(c3cc(OC)c(OC)cc3c3c(OC)c(OC)c(OC)cc23)C1 | 0.96 µM | 0.77 µM | 0.49 µM | 0.86 µM | 0.79 µM | 0.62 µM | 0.54 µM | – | – | – | – | – | – | – | – | – | – | – | – |
| COc1cc2c3c(c4cc(OC)c(OC)cc4c2cc1OC)CN(CC1OCCO1)CC3 | 22.1 µM | > 50 µM | 18.5 µM | 41 µM | 31.5 µM | 22.4 µM | 19.1 µM | – | – | – | – | – | – | – | – | – | – | – | – |
